# Measurements pooled from the literature.
Structure (SMILES),target or system,test,test system,conditions,quantity,value
CN(C)c1ccc(-c2c(C(N)=O)c(N)n(N)c(=O)c2C#N)cc1,Saccharomyces cerevisiae,"microbial growth, well diffusion",ATCC9763,500 µg/mL,inhibition zone,13 mm
O=C(NC(=S)Nc1nccs1)c1ccco1,Leishmania tropica,"parasite growth, resazurin",,promastigote,IC50,12.4 µM
CCOc1ccc(-c2c(Cc3ccc(OC)cc3)[nH]/c(=N/C(=O)C34CC5CC(CC(C5)C3)C4)n2C)cc1OC,Hepatitis B virus,"viral replication, inhibitor",HePAD38,,IC50,10.9 µM
CCCCCCCCCCCCCCCCOP(=O)([O-])OCC[N+](C)(C)C,Leishmania tropica,"parasite growth, resazurin",,promastigote,IC50,2.12 µM
Cc1c(C(N)=S)c(N)n(N)c(=O)c1C#N,Saccharomyces cerevisiae,"microbial growth, well diffusion",ATCC9763,500 µg/mL,inhibition zone,18 mm
O=C(NC(=S)Nc1ccccc1O)c1cccs1,Leishmania tropica,"parasite growth, resazurin",,promastigote,IC50,0.29 µM
Cc1c(C(=O)O)ccc2c3n(nc12)[C@@H]1[C@H](C3)N(CC2CC2)[C@@]2(C(=O)Nc3cc(Cl)ccc32)[C@H]1c1cccc(Cl)c1F,NUGC-4,"cell growth or viability, resazurin",,,IC50,0.012 µM
O=C(NO)c1ccc(CNc2nc3cccc(-c4ccc5c(c4)OCO5)n3n2)cc1,SF-268,"cell growth or viability, SRB",,,GI50,0.47 µM
Nc1ccc(/C=C/C(=O)N2CCc3c(oc4c(-c5ccc(F)cc5)cc(-c5ccc(C(=O)N6CCOCC6)nn5)cc34)C2)cn1,PANC-1,"cell growth or viability, CCK-8",,72 h,IC50,> 20 µM
CC(=O)Oc1ccc(-c2c(C(N)=O)c(N)n(N)c(=O)c2C#N)cc1,Saccharomyces cerevisiae,"microbial growth, well diffusion",ATCC9763,500 µg/mL,inhibition zone,9 mm
Nc1ccc(/C=C/C(=O)N2CCc3c(oc4c(-c5ccc(F)cc5)cc(-c5ccc(C(=O)N6C[C@@H]7[C@H](C6)C7(F)F)nn5)cc34)C2)cn1,PANC-1,"cell growth or viability, CCK-8",,72 h,IC50,> 20 µM
C=CC(=O)NC1CCN(c2ncc3ncnc(Nc4ccc(Oc5ccc6c(c5)ncn6C)c(C)c4)c3n2)CC1,PANC-1,cell growth or viability,,,EC50,1.8 µM
